ChEMBL document CHEMBL4513216, “Probing the Open Global Health Chemical Diversity Library for Multistage-Active Starting Points for Next-Generation Antimalarials” (ACS Infect Dis, 2020)

Assay: Toxicity liver stage against HepG2, at 10uM
Format: cell-based
Parameters: test concentration 10 uM, cell line HepG2-A16-CD81EGFP
Details: human, HepG2-A16-CD81EGFP cells; read-out: INHIBITION
Summary of the method: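 Uninfected HepG2-A16-CD81EGFP cells, 3 × 10^3 per well, 1536-well, plated on prespotted compound at 10 μM final, parasite-free screening media added to match infected plates; puromycin 10 μM positive, DMSO 0.5% negative; run in parallel with 48 h PbLuc assay at 37 °C, 5% CO2; viability by CellTiter-Glo luminescence, normalized to controls.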

| Structure (SMILES) | cytotoxicity at 10 µM [%] |
| --- | --- |
| N#CCCN(CC1CCCO1)C(=O)c1ccsc1 (stereo not given) | 0.325 |
| O=C(Cn1ccc2ccc(F)cc21)NC[C@@H]1CCCN2CCCC[C@H]12 | 14 |
| O=S1(=O)CCC(S(=O)(=O)c2cccc(S(=O)(=O)N3CCOCC3)c2)C1 (stereo not given) | 3.42 |
| CCN(CC)c1nc2ccsc2c(=O)n1CCC(=O)NC1CCCC1 | 7.19 |
| O=C(NC1CC1)[C@H]1COC[C@H]2CN(c3ncc(F)cn3)C[C@H]21 | -0.664 |
| CCn1cc2c(n1)C(COC)CN(Cc1ccoc1)C2 (stereo not given) | 7.89 |
| O=C(c1ccco1)N1CCCC2(CCN(CCN3CCCC3)C2=O)C1 (stereo not given) | -4.73 |
| CC(C)N1CCC2(CC1)NC(=O)c1cc(Br)ccc1-n1nnnc12 | 9.26 |
| Cc1cccnc1C(Cc1ccsc1)NC(=O)Cn1cccnc1=O (stereo not given) | 3.08 |
| CC(=O)N1CC2(CCCCN2Cc2ccc(Cl)cc2)Cc2ccccc21 (stereo not given) | 14.5 |
| FC(F)Oc1ccccc1CNCc1cc(Br)c2c(c1)OCO2 | 10.7 |
| Cc1ccc(C(=O)NCC(C)Cn2cccn2)c(=O)[nH]1 (stereo not given) | 3.14 |
| Cc1csc(C(C)(C)NCCOc2ccc(CC#N)cc2)n1 | 1.74 |
| Cc1nc(CN(C)S(=O)(=O)c2ccccc2Br)no1 | 6.2 |
| COc1ccc2c(c1)NC(=O)C2OC(=O)Cc1ccccc1C (stereo not given) | 45.2 |
| Cc1cc(NC(=O)C(C)NCCn2cccn2)no1 (stereo not given) | 10.6 |
| CCc1nnc(C2Cc3ccccc3CN2Cc2cc(C)no2)o1 (stereo not given) | -7.4 |
| Cc1noc(C)c1CNc1cccc(C(=O)N(C)c2ccccc2)c1 | 17.5 |
| CCCC(NC(=O)c1cc(C)c(F)cc1F)c1nnn[nH]1 (stereo not given) | -2.59 |
| CCN(CC1CN(Cc2cccc(C#N)c2)CCO1)c1cccnn1 (stereo not given) | 17 |
| Cc1ncc(CN(C)C2CCCN(c3cccnn3)C2)s1 (stereo not given) | 0.709 |
| CN1CCN(c2ccc(F)cc2C(N)=O)CC1 | 6.11 |

| Structure (SMILES) | cytotoxicity at 10 µM [%] |
| --- | --- |
| CCN(C)S(=O)(=O)N(CC)Cc1cccc(-c2ccncc2)c1 | -11.5 |
| Cc1nnc(C(C)N(C)Cc2c(C)nn(-c3ccccc3C)c2C)o1 (stereo not given) | -1.07 |
| CC(=O)N1CCC(C(=O)NC(C)c2cccc(OC(F)F)c2)CC1 (stereo not given) | -8.2 |
| COc1ncc(Cl)c(NCc2ccc(C(=O)N(C)C)cc2)n1 | 9.95 |
| Cn1c(=O)oc2cc(Nc3ncc(C#N)cc3Cl)ccc21 | 4.93 |
| CN1CC(Nc2ccc(Br)cc2C#N)CCC1=O (stereo not given) | 8.25 |
| CCc1ccc(C(=O)O)cc1S(=O)(=O)N(C)c1cccc(C)c1 | -8.2 |
| Fc1ccc(NCc2ncc[nH]2)cc1Br | 3.76 |
| N#Cc1cccc(OCC(=O)N(Cc2ccncc2)C2CC2)c1 | -44.2 |
| OCc1cc2ccccc2nc1NCC1CC1 | -46.2 |
| O=C(CN1CCOC(Cn2cccn2)C1)NC(C1CC1)C1CC1 (stereo not given) | -42.1 |
| Cc1cnc(CCN(C)C(=O)c2cccc(C)c2O)s1 | -2.48 |
| CCc1nnc2n1CCN(Cc1nc3c(F)cccc3[nH]1)C2 | -8.06 |
| Cn1cc(C(=O)OCC(N)=O)c(-c2ccc(F)cc2F)n1 | -7.85 |
| CC(=O)N1CCCN(C(=O)c2oc(Br)cc2C)CC1 | -13.6 |
| COc1cc(N2CCC3(CC(=O)N(Cc4csc(C)n4)C3)C2)ncn1 (stereo not given) | -104 |
| CN(C)S(=O)(=O)N1CCC2(COCc3cnc(-c4cccnc4)nc32)C1 (stereo not given) | -115 |
| O=C(NCc1cccnc1)N1CCn2c(Cn3cccn3)cnc2C1 | -71.1 |
| CN(C)C(=O)N1CCc2c(COCC3CC3)cncc2C1 | -68.2 |
| Cc1noc(C)c1CN1C[C@@H]2COC[C@@H](C(=O)N3CCCO3)[C@@H]2C1 | -69.9 |
| CN1CCN([C@H]2COC[C@@H]3CN(Cc4cccnc4)C[C@@H]32)CC1 | -77.9 |
| CN(C)C(=O)CC1CC2(CCNCC2)c2cc(F)ccc21 (stereo not given) | 6.54 |

| Structure (SMILES) | cytotoxicity at 10 µM [%] |
| --- | --- |
| COCCn1c2c(ccc1=O)CC(NS(C)(=O)=O)CC2 (stereo not given) | 8.8 |
| COc1ccccc1Nc1nc2c(s1)C(=O)CN(C(=O)CC(C)C)C2 | 61.2 |
| O=S(=O)(CCNCc1cc(O)c2cc(F)ccc2n1)N1CCCC1 | -39.5 |
| CN(CC(=O)N1CC(C)(C)[C@@](C)(O)C1)Cc1ccncc1 | -49.4 |
| O=C(NCC1CCCN(C(=O)NCCc2ccccc2)C1)c1ccco1 (stereo not given) | -4.66 |
| CC(C)N1CCOC(CC(=O)N2CCCN(Cc3ccncc3)CC2)C1 (stereo not given) | -7.49 |
| CSc1ccc(CN(C(=O)c2cc(=O)[nH]c(=O)[nH]2)C2CC2)cc1 | -44.8 |
| Cc1cccc(CN2CCN(c3ncnc4[nH]ccc34)CC2CCO)n1 (stereo not given) | 10.8 |
| Cc1ccccc1-n1ncc(C(C)N)c1C (stereo not given) | -8.23 |
| CN(C(=O)CC1=CCCCC1)C1CCCN(CCc2ccccc2)C1 (stereo not given) | 7.23 |
| CCN(Cc1noc(C)n1)C(=O)CCn1c(C)cc2ccccc21 | -3.97 |
| Cc1ncsc1CCC(=O)N1CCn2cccc2C1c1cccnc1 (stereo not given) | -9.57 |
| CNc1nc(C(=O)N2CCCC(CO)(CCCOC)C2)cs1 (stereo not given) | 7.43 |
| CC(C)N1CCCC(C(=O)N2CCN(c3nsc4ccccc34)CC2)C1 (stereo not given) | 2.81 |
| COCCN1CCC(C(=O)N(C)CCOc2ccc(C)cc2Cl)C1 (stereo not given) | 13.4 |
| O=C1CCCN1CCC1CCCCN1C(=O)c1ccc(SCCO)cc1 (stereo not given) | -43 |
| CCN(Cc1noc(CC(C)C)n1)Cc1ccccc1C(=O)O | -51.6 |
| CC(C)N1CCC(CC(=O)N2CCN(Cc3nccn3C)CC2)CC1 | -3.91 |
| CC(C)c1cc(NCc2csc(C(C)C)n2)nc(N)n1 | 19.8 |
| CN(Cc1ccco1)c1ccc(C(=O)NCCCc2ccccn2)cn1 | -55.8 |
| CCCn1ncc(C(=O)NC2CCN(C3CCOCC3)CC2)c1C | 5.66 |
| CC(=O)NC1CCN(c2nc(N(C)C)nc3c2CCN(C(C)=O)C3)CC1 | 0.541 |

| Structure (SMILES) | cytotoxicity at 10 µM [%] |
| --- | --- |
| CN(Cc1ccncn1)c1nccc(CCC(F)(F)F)n1 | 11.2 |
| CCN(C)C[C@@H]1CN(S(=O)(=O)c2ccc(C#N)cc2)C[C@@H]1CO | 13.5 |
| CC(C)N(C)C(=O)CN1C(=O)OC[C@@H]1c1ccccc1 | -47.7 |
| CCn1cnc(NC(=O)N2CCC(c3ccc(Cl)cc3)C2)n1 (stereo not given) | 0.0451 |
| CCn1nc(C)cc1S(=O)(=O)N1CCC2(CCCN(C(C)C)C2=O)C1 (stereo not given) | -16.3 |
| CCC(C)N(Cc1cccnc1)Cc1cc2c(cc1Cl)OCO2 (stereo not given) | 6.16 |
| COCCCN1CCN([C@@H]2c3ccccc3C3(CCNCC3)[C@H]2O)CC1 | -4.86 |
| CCCc1nc(N(C)Cc2cnc(NC)nc2)c2cnn(C)c2n1 | 3.42 |
| Cc1cc(C)n2ncc(CN3CCC(n4cc(CCO)nn4)CC3)c2n1 | 6.59 |
| Cc1cc(C(F)(F)F)nc(CNC(=O)CCn2cccn2)n1 | 1.7 |
| CCNc1ncc(CN2C[C@@H](C(=O)O)[C@H](C3CC3)C2)cn1 | -46.1 |
| CN1CC(c2n[nH]c(=O)n2-c2cccc(Cl)c2)CC1=O (stereo not given) | 3.24 |
| CS(=O)(=O)N1CCN(c2ccnc(N3CCCCC3)n2)CC1 | -0.359 |
| O=C1CC[C@H]2CN(C3CCOCC3)CC[C@H]2N1CCC1=CCCCC1 | -4.76 |
| O=C(CC1=CCCCC1)N1CCC(Cn2cc(CCO)nn2)CC1 | 3.88 |
| O=c1cc(CN2CCCC(CCc3c(F)cccc3F)C2)[nH]c(=O)[nH]1 (stereo not given) | -3.88 |
| CC(C)(O)C1CCN(C(=O)Nc2nc(-c3ccccc3)ns2)CC1 | 5.68 |
| OCCN1CCN(Cc2coc(-c3ccccc3)n2)CC1 | -5.03 |
| CC(NC(=O)NCc1ccccc1)(C(=O)O)c1ccco1 (stereo not given) | -3.37 |
| CCc1ccsc1C(=O)N1CCCN(Cc2cnn(CC)c2)CC1 | 0.501 |
| Cc1ccc(OCC(O)CN2CCc3c(ncn3C3CC3)C2)cc1 (stereo not given) | 0.2 |
| Cc1ccc(-c2nc(CN3CCOC(CN(C)C)C3)co2)cc1 (stereo not given) | -4.23 |

| Structure (SMILES) | cytotoxicity at 10 µM [%] |
| --- | --- |
| Cc1nnc2n1CCN(CCOc1ccccc1C#N)C2 | -4.53 |
| Cc1cn2nc(N3CCN(Cc4c(C)noc4C)CC3)sc2n1 | -8.81 |
| COCc1nc(C(=O)N2CCCC(n3ccnc3)C2)cs1 (stereo not given) | -2.12 |
| Cc1noc(C)c1CN1CCN(C(C)c2nc(C3CC3)no2)CC1 (stereo not given) | -16.5 |
| CCn1cc(NC(=O)CN2CCC(Oc3ccc(F)cc3)CC2)c(C)n1 | 9.25 |
| Cc1ccc(CN2CCc3c(nnn3C)C2COCc2ccccc2)s1 (stereo not given) | -110 |
| Cn1cc(N2CC[C@@H]3CN(Cc4ccncc4)C[C@H]3C2=O)cn1 | -103 |
| Cc1ccc(N2CCC3(CC2)CCN(C2CCOCC2)CC3)nn1 | 5.5 |
| CC(C)N1CCC2(CC1)CC(CC(N)=O)c1ccc(F)cc12 (stereo not given) | 12.8 |
| O=C(c1cscn1)N1CCc2c(COCC3CC3)cncc2C1 | -105 |
| Cc1ncsc1CN1CCn2c(COc3cccnc3)cnc2C1C (stereo not given) | 9.16 |
| Cc1ccc(CN2CC[C@@H]3OCCN(Cc4ccncc4)[C@H]3CC2)s1 | 6.84 |
| CN(Cc1ccncc1)C1CC2(CCN(c3ncccn3)CC2)C1 | 13.1 |
| COc1ccc(C[C@H]2CN(Cc3ccoc3)CC[C@@H]2OC)cc1 | 2.51 |
| O=C(c1cccc(F)c1)N1CC[C@H]2[C@H]1CCN2CC1CCOCC1 | -75.4 |
| CN1CCO[C@@H]2CN(C(=O)c3ccc4ncccc4c3)CC[C@@H]2C1 | -112 |
| Cc1ccc(Nc2nccc(C3CCN(C(=O)CN)C3)n2)nc1 (stereo not given) | -18.5 |
| CN1CC2(CCN(S(=O)(=O)C3CC3)CC2)c2ccccc21 | -4.35 |
| CCN1C[C@H]2[C@@H](C1)N(S(=O)(=O)c1cccnc1)CC[C@H]2OC | -1.78 |
| Cn1cnc2c1C(COCC1CC1)CN(C(=O)c1cscn1)C2 (stereo not given) | 0.922 |
| NC1CC(C(F)(F)F)=NC=C1c1ccc(Cl)cc1 (stereo not given) | 50.2 |
| O=C(c1cccc(CNCC=Cc2ccccc2)c1)N1CCCC1 | 9.46 |
